In ChEMBL document CHEMBL3576864, “Striatoids A-F, Cyathane Diterpenoids with Neurotrophic Activity from Cultures of the Fungus Cyathus striatus” (J Nat Prod, 2015):
Calls of active or inactive are those of the source. The rule behind the calls is not given here.

How the values were obtained:
PC-12 [1] = test: Neurotrophic activity in rat PC12 cells assessed as enhancement of NGF-induced neurite outgrowth after 48 hrs by inverted microscopic analysis; format: functional, cell-based
Method in brief: (§1)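 PC-12 cells grown in F-12 (Ham) with 10% heat-inactivated HS, 5% FBS, penicillin/streptomycin, 37 °C, 5% CO2. Seeded on poly-L-lysine wells (2 × 10^4 cells/mL), 24 h. Switched to low serum (1% HS, 0.5% FBS), then dosed 10–40 μM with NGF 20 ng/mL (vehicle 0.1% DMSO), triplicate wells, 48 h. Phase-contrast scoring: ≥100 cells in each of five random fields; neurite ≥ one cell body = positive, as % of cells.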

PC-12 [2] = test: Effect on neurite outgrowth in rat PC12 cells at 10 to 40 uM after 48 hrs by inverted microscopic analysis; format: functional, cell-based; method in brief: as §1

## CC(C)C1=C2[C@H]3CC=C4[C@@H]5O[C@]6(O)[C@@]7(O)[C@@H](OC[C@]6(O)O5)O[C@@H]([C@@H]47)[C@]3(C)CC[C@@]2(C)[C@@H](O)C1
PC-12 [1]
  Activity: Dose-dependent effect
PC-12 [2]
  Activity: inactive

## CC(C)C1=C2[C@H]3CC=C4[C@H]5O[C@H]6CO[C@H]7O[C@@H]([C@@H]4[C@@]7(O)[C@@]6(O)O5)[C@]3(C)CC[C@@]2(C)[C@@H](O)C1
PC-12 [1]
  Activity: Dose-dependent effect
PC-12 [2]
  Activity: inactive

## CC(C)C1=C2[C@H]3CC=C4[C@@H](O)[C@@]5(O)CO[C@H]6O[C@@H]([C@@H]4[C@@]6(O)[C@H]5O)[C@]3(C)CC[C@@]2(C)[C@@H](O)C1
PC-12 [1]
  Activity: Dose-dependent effect
PC-12 [2]
  Activity: inactive

## CC(=O)O[C@@H]1C2=CC[C@@H]3C4=C(C(C)C)C[C@H](O)[C@]4(C)CC[C@@]3(C)[C@H]3O[C@@H]4OC[C@@]1(O)[C@H](O)[C@]4(O)[C@H]23
PC-12 [1]
  Activity: Dose-dependent effect
PC-12 [2]
  Activity: inactive

## CC(=O)O[C@@H]1[C@H]2CC[C@@H]3C4=C(C(C)C)C[C@H](O)[C@]4(C)CC[C@@]3(C)[C@H]3O[C@@H]4OC[C@@]1(O)[C@H](O)[C@]4(O)[C@H]23
PC-12 [1]
  Activity: Dose-dependent effect
PC-12 [2]
  Activity: inactive

## CO[C@H]1O[C@@]2(O)[C@H](O)CO[C@H]3O[C@H]4[C@@H]([C@@H]1CC[C@@H]1C5=C(C(C)C)C[C@H](O)[C@]5(C)CC[C@]14C)[C@]32O
PC-12 [1]
  Activity: Dose-dependent effect
PC-12 [2]
  Activity: inactive
